# Reference: ChEMBL document CHEMBL1135654, “Antitumor agents. 1. Synthesis, biological evaluation, and molecular modeling of 5H-pyrido[3,2-a]phenoxazin-5-one, a compound with potent antiproliferative activity” (J Med Chem, 2002)
# pIC50: −log10 of the molar value.
# Columns and labels:
# [1] = tested on: MT4; assay: Compound concentration required to reduce the cell proliferation of human CD4+T cells by 50%, using MTT method; assay type: functional, cell-based
# Outline: (§1)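 Leukemia/lymphoma cells in exponential growth resuspended at 1 × 10^5 cells/mL in RPMI 1640 (10% FCS, antibiotics) with serial dilutions of drug (DMSO stock 200 µM diluted in medium). Viability by MTT after 96 h at 37 °C, 5% CO2. Growth expressed as % of untreated controls; IC50 by linear regression. Controls underwent ≥3 rounds of multiplication. Mean of three independent determinations.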
# [2] = tested on: CCRF-SB; assay: Compound concentration required to reduce the cell proliferation of human acute B-lymphoblastic leukemia CCRF-SB cells by 50%, using MTT method; assay type: functional, cell-based; outline: as §1
# [3] = tested on: HEp-2; assay: Compound concentration required to reduce the cell proliferation of larynx carcinoma cells by 50%, using MTT method; assay type: functional, cell-based; settings: Homo sapiens
# Outline: (§2)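 Solid-tumor cells in exponential growth seeded at 5 × 10^4 cells/mL in their own medium with 10% FCS, allowed to adhere 16 h, then serially diluted drug added (DMSO stock 200 µM diluted in medium). MTT viability read 4 days later, 37 °C, 5% CO2. IC50 by linear regression from % of untreated control growth. Three independent determinations.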
# [4] = tested on: HeLa; assay: Compound concentration required to reduce the cell proliferation of cervix carcinoma Hela cells by 50%, using MTT method; assay type: functional, cell-based; settings: Homo sapiens; outline: as §2
# [5] = tested on: CCRF-CEM; assay: Compound concentration required to reduce the cell proliferation of human acute T-lymphoblastic leukemia CCRF-CEM cells by 50%, using MTT method; assay type: functional, cell-based; outline: as §1
# [6] = tested on: MT4; assay: Compound concentration required to reduce the cell proliferation of human CD4+T cells by 50%, using MTT method.; assay type: functional, cell-based; outline: as §1
# [7] = tested on: CCRF-CEM; assay: Compound concentration required to reduce the cell proliferation of human acute T-lymphoblastic leukemia CCRF-CEM cells by 50%, using MTT method.; assay type: functional, cell-based; outline: as §1
# [8] = tested on: HEp-2; assay: Compound concentration required to reduce the cell proliferation of larynx carcinoma cells by 50%, using MTT method.; assay type: functional, cell-based; settings: Homo sapiens; outline: as §2
# [9] = tested on: HeLa; assay: Compound concentration required to reduce the cell proliferation of cervix carcinoma Hela cells by 50%, using MTT method.; assay type: functional, cell-based; settings: Homo sapiens; outline: as §2
# [10] = tested on: CCRF-SB; assay: Compound concentration required to reduce the cell proliferation of human acute B-lymphoblastic leukemia CCRF-SB cells by 50%, using MTT method.; assay type: functional, cell-based; outline: as §1
# [11] = Compound concentration required to reduce the cell proliferation of Wild type and drug-resistant KB subclones passaged in the presence of etoposide 7 uM by 50%; assay type: functional; settings: Homo sapiens
# Outline: (§3)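 Cells seeded at 5 × 10^4 cells/mL, adhered 16 h, exposed to serial drug dilutions; MTT after 4 days. IC50 by linear regression versus untreated controls; mean ± SD of three independent determinations.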
# [12] = Effect on the proliferation Wild -type and Drug- resistant KB subclones passaged in the presence of vincristine 0.02 uM; assay type: functional, Homo sapiens; outline: as §3
# [13] = Compound concentration required to reduce the cell proliferation of Wild type and Drug- resistant KB subclones passaged in the presence of doxorubicin 0.09 uM by 50%; assay type: functional; settings: Homo sapiens; outline: as §3
# [14] = tested on: MT4; assay: Antitumor activity against human CD4+T cells expressing the TAT gene of HTLV-1 MT-4 cells; assay type: functional, cell-based; outline: as §1
# [15] = tested on: 5637; assay: Antitumor activity against human bladder carcinoma 5637 cells; assay type: functional, cell-based; outline: as §2
# [16] = tested on: MT4; assay: Antitumor activity against […] human acute T-lymphoblastic leukemia MT-4 cells; assay type: functional, cell-based; outline: as §1
# [17] = tested on: C8166; assay: Antitumor activity against […] human acute T-lymphoblastic leukemia C8166 cells; assay type: functional, cell-based; outline: as §1
# [18] = tested on: ACHN; assay: Antitumor activity against human renal adenocarcinoma ACHN cells; assay type: functional, cell-based; outline: as §2
# [19] = tested on: IMR-32; assay: Antitumor activity against human neuroblastoma IMR32 cells; assay type: functional, cell-based; outline: as §2
# [20] = tested on: SK-MEL-28; assay: Antitumor activity against human skin melanoma […] cells; assay type: functional, cell-based; outline: as §2
# [21] = tested on: DU-145; assay: Antitumor activity against human prostate carcinoma DU145 cells; assay type: functional, cell-based; outline: as §2
# [22] = tested on: HepG2; assay: Antitumor activity against human hepatocellular carcinoma HepG2 cells; assay type: functional, cell-based; outline: as §2
# [23] = tested on: CRL-7065 cell line; assay: Antitumor activity against human foreskin fibroblasts CRL7065 cells; assay type: functional, cell-based; outline: as §2
# [24] = tested on: SK-MES-1; assay: Antitumor activity against human lung squamous carcinoma SK-MES-1 cells; assay type: functional, cell-based; outline: as §2
# [25] = (§4) Cytotoxicity for Peripheral blood Lymphocytes; assay type: functional; settings: Homo sapiens
# Outline: (§5)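 Human PBL from HIV-negative donors, isolated on Ficoll-Hypaque. Resting cells (1 × 10^6/mL) exposed up to 3 days to serial drug dilutions, washed, PHA-stimulated 24 h, diluted to 1 × 10^5/mL with PHA and IL-2, viability read after 6 days at 37 °C. Alternatively, PBL stimulated with PHA (2.5 µg/mL) 24 h, then grown with PHA, IL-2 (50 U/mL) and drug, and viable cells counted at day 6. Mean ± SD, three experiments.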
# [26] = tested on: HEp-2; assay: Antitumor activity against larynx carcinoma Hep-2 cells; assay type: functional, cell-based; settings: Homo sapiens; outline: as §2
# [27] = as §4; assay type: functional; settings: Homo sapiens; outline: as §5; remark: listed apart in the source
# [28] = tested on: Raji; assay: Antitumor activity against human Burkitt lym phoma Raji cells; assay type: functional, cell-based; outline: as §1
# [29] = tested on: MOLT-4; assay: Antitumor activity against human acute T-lymphoblastic leukemia MOLT-4 cells; assay type: functional, cell-based
# [30] = tested on: CCRF-CEM; assay: Antitumor activity against human acute T-lymphoblastic leukemia CCRF-CEM cells; assay type: functional, cell-based; outline: as §1
# [31] = tested on: HeLa; assay: Antitumor activity against cervix carcinoma Hela cells; assay type: functional, cell-based; settings: Homo sapiens; outline: as §2
# [32] = tested on: MCF7; assay: Antitumor activity against human breast adenocarcinoma MCF-7 cells; assay type: functional, cell-based; outline: as §2
# [33] = tested on: CCRF-SB; assay: Antitumor activity against human acute B-lymphoblastic leukemia CCRF-SB cells; assay type: functional, cell-based; outline: as §1
# [34] = Compound concentration required to reduce the cell proliferation of Wild type and Drug- resistant human nasopharyngeal carcinoma KB cells by 50%; assay type: functional, cell-based; outline: as §3
# [35] = tested on: HT-29; assay: Antitumor activity against human colon adenocarcinoma HT-29 cells; assay type: functional, cell-based; outline: as §2
# [36] = tested on: G-361; assay: Antitumor activity against human skin melanoma G-361 cells; assay type: functional, cell-based; outline: as §2
# [37] = tested on: WIL2-NS; assay: Anti tumor activity against human splenic B-lympho blastoid Wil2-NS cells; assay type: functional, cell-based; outline: as §1
# [38] = tested on: Panel leukemia (Carcinoma cell lines); assay: Cytotoxicity for lymphoblastoid cell lines; assay type: functional; settings: Homo sapiens
# [39] = tested on: WIL2-NS; assay: Antitumor activity against human splenic B-lympho blastoid Wil2-NS cells; assay type: functional, cell-based; outline: as §1
Structure (SMILES),pIC50 [6],pIC50 [7],pIC50 [8],pIC50 [9],pIC50 [10],pIC50 [14],pIC50 [15],pIC50 [16],pIC50 [17],pIC50 [18],pIC50 [19],pIC50 [20],pIC50 [21],pIC50 [22],pIC50 [23],pIC50 [24],pIC50 [26],pIC50 [28],pIC50 [29],pIC50 [30],other results
Nc1cc2nc3ccccc3oc-2cc1=O,–,–,–,–,–,–,–,–,–,–,–,–,–,–,–,–,–,–,–,–,pIC50 [1]: 5.92; pIC50 [2]: 6.00; pIC50 [3]: 5.74; pIC50 [4]: 5.57; pIC50 [5]: 5.70
O=c1ccc2nc3ccccc3oc-2c1,4.96,4.72,4.85,4.89,5.05,–,–,–,–,–,–,–,–,–,–,–,–,–,–,–,–
O=c1cc2oc3ccccc3nc-2c2cccnc12,–,–,–,–,–,8.00,8.00,8.00,7.00,8.00,8.00,6.68,7.40,7.30,6.30,7.40,7.40,7.40,7.40,8.00,pIC50 [11]: 7.70; pIC50 [12]: 7.22; pIC50 [13]: 7.40; CC50 [25]: 0.03 µM; CC50 [27]: 5 µM; pIC50 [31]: 6.70; pIC50 [32]: 6.64; pIC50 [33]: 8.05; pIC50 [34]: 7.00; pIC50 [35]: 6.60; pIC50 [36]: 8.00; pIC50 [37]: 7.30; CC50 [38]: 0.04 µM
CC(=O)Nc1cc2nc3ccccc3oc-2cc1=O,5.02,< 4.30,5.85,5.09,5.44,–,–,–,–,–,–,–,–,–,–,–,–,–,–,–,–
O=c1cc2sc3ccccc3nc-2c2cccnc12,–,–,–,–,–,7.10,6.82,7.10,6.39,5.72,6.28,6.09,6.21,6.96,6.09,6.10,7.00,7.52,6.85,7.15,pIC50 [31]: 6.22; pIC50 [32]: 6.19; pIC50 [33]: 7.10; pIC50 [39]: 6.82; pIC50 [35]: 5.00; pIC50 [36]: 6.66
